High-throughput results (PubChem)
EphB4 antag: blocks human EphB4 binding to ephrin-B2. P54760. EphB4 LBD / TNYL-RAW-Alexa532 peptide, fluorescence polarization. inhibition, % at 7 µM. 97,000 compounds, 0.15% hits. AID 720;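 active means inhibition above the screen-wide mean inhibition plus 3 SD, cut at about 15% in these data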;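 further: 0% = DMSO wells and 100% = excess unlabeled TNYL-RAW peptide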
PostGolgi ctrl: inhibits growth of the yeast control strain | efflux-deficient yeast background strain, growth absorbance A615, 16 h | inhibition, % at 10 µM | 98,000 compounds, 5% hits | AID 738
Ecoli tolC: growth inhibitors of E. coli BW25113 tolC mutant | 65,000 compounds, 2.2% hits | OD615 | growth inhibition, % at 10 µM (by protocol);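 active means growth inhibition at or above a cutoff equal to the mean over every tested compound plus 3 SD, cut at about 60% in these data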;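 further: growth measured after 20 h incubation at 37 °C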
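Signal: optical density read at 615 nm; Assay system: E. coli ΔtolC::kan strain BW25113; Times: 20 h incubation with compound, 37 °C; Dosing: 10 µM final, single dose.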
PostGolgi yeast: growth inhibition of a yeast mutant, post-Golgi transport screen. post-Golgi transport phenotypic cell assay. inhibition, % at 10 µM. 98,000 compounds, 0.9% hits. AID 739;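 further: yeast cells grown in 1536-well plates; yeast grown about 18 h at 30C before absorbance read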
E coli WT exp: growth inhibitors of E. coli BW25113 wild type; OD600 absorbance; growth inhibition, % at 100 µM; 98,000 compounds, 0.15% hits; AID 710;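 active means growth inhibition above about 50% at one test dose, limit read from the data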;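 further: growth measured after 20 h incubation at 37 °C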
Starred values were filed as active, the others as inactive; . = no result given. Only some compounds are listed: those with a hit (about 6% of all), similar ones and a draw of the others. Unless noted, no stated cut-off is given here; in the data, active means inhibition above about 30%; inactive means the rest.

SMILES	EphB4 antag	PostGolgi ctrl	Ecoli tolC	PostGolgi yeast	E coli WT exp
CCC(=O)N(CCO)Cc1cc2ccc(C)c(C)c2[nH]c1=O	-1	-5	-16	33*	2
COc1ccc(S(=O)(=O)Cc2ccc(C(=O)N3CCN(c4ccccc4F)CC3)o2)cc1	-2	32*	15	-5	1
c1ccc(-c2csc3nnc(SCc4ccc5c(c4)OCO5)n23)cc1	-9	33*	30	-3	-7
Oc1ccc(Cl)cc1-c1cc(-c2ccco2)[nH]n1	5	46*	.	4	16
COCCn1nnnc1SCC(=O)N1CCCCC1	6	30*	-22	1	-2
Cc1ccc(S(=O)(=O)N/N=C\c2ccc([N+](=O)[O-])o2)cc1	10	10	.	-2	35
CN1CCN(C(=O)c2cc(Cl)ccc2Cl)CC1	2	31*	-6	0	4
C=CCn1c(=O)/c(=C2/SC(C)=C(C)N2CC)s/c1=C1/C(=O)N(C)C(=S)N1c1ccccc1	-4	.	.	.	.
Cc1ccc(NCCC(=O)c2ccc(Br)cc2)cc1	1	2	.	2	-1
COc1ccc(-c2cnn(C3CCS(=O)(=O)C3)c2N)cc1 (centres undefined)	3	-6	.	4	10
COc1ccc(CCN2CC(C(=O)NCc3ccco3)CC2=O)cc1OC (centres undefined)	-1	33*	.	-11	10
O=C(NNc1ccc(C2CCCCC2)cc1)C(O)(c1ccccc1)c1cccs1 (centres undefined)	-1	46*	.	15	-12
COc1ccc(N=CC2=C(Nc3ccc(OC)cc3)c3c(C)nn(-c4ccccn4)c3CC2)cc1	25*	.	.	.	.
COC(=O)c1cc(Cl)c(NC(=O)c2cc3ccccc3o2)cc1OC	5	4	.	-4	-1
Cn1c(C(=O)N2CCCCCC2)cc2c(=O)n(C)c3ccccc3c21	5	9	7	-7	1
Cc1cc(N2CCC(C)CC2)nc(SCC(=O)c2ccccc2)n1	-4	.	.	.	.
Cc1ccc2nc(N3CCN(S(=O)(=O)c4ccc(C)c(Cl)c4)CC3)c(C#N)cc2c1	-10	9	.	-4	-16
COc1ccccc1CNC(=O)c1c(N)n(CCCN2CCOCC2)c2nc3ccccc3nc12	0	20	.	12	9
COc1ccc2c(c1)[nH]c1c(=O)n(CCCn3ccnc3)cnc12	0	6	.	9	4
COc1ccc(NC(C)=O)cc1NC(C)C(=O)Nc1cccc2ccccc12 (centres undefined)	-2	-6	.	3	-3
CC(C)OC(=O)CSc1nnc(-c2ccc(Cl)cc2)n1N	7	-7	-15	35*	-4
Cc1cc(Cl)ccc1OCc1n[nH]c(=S)n1C1CCCCC1	6	96*	.	99*	1
CC(=O)Nc1cccc(-c2csc(Nc3cc(C)ccn3)n2)c1	7	31*	.	1	11
Cc1ccc(CNC(=O)C2CCN(S(=O)(=O)c3c(C)noc3/C=C/c3ccco3)CC2)cc1	6	33*	.	-9	-9
CCc1nnc(NC(=O)CSc2nccn2-c2cc(C)cc(C)c2)s1	4	15	9	-7	-2
SMILES	EphB4 antag	PostGolgi ctrl	Ecoli tolC	PostGolgi yeast	E coli WT exp
COc1ccc(Cl)cc1NC(=O)NCCCl	2	23	.	1	7
O=C(Cc1c(F)cccc1Cl)Nc1cccnc1	-7	7	-5	-1	15
O=C(O)c1cc(-c2ccccc2)c(N2CCOCC2)s1	2	9	-13	1	7
O=C(NNC(=O)c1ccco1)c1cccc([N+](=O)[O-])c1	-1	7	.	-9	-8
OCCN1CCN(Cc2cc(Cl)c3cccnc3c2O)CC1	4	-1	.	-1	21
N#Cc1nc(-c2cccs2)oc1NCCc1ccccc1	0	34*	-5	0	13
CC(C)(Oc1ccc(Cl)cc1)C(=O)N/N=C/c1cn[nH]c1-c1ccccc1	5	14	.	-4	4
COc1cccc(N2CCN(c3ncnc4c3[nH]c3ccc(F)cc34)CC2C)c1 (centres undefined)	9	96*	-1	66*	-14
Cc1oc(-c2ccccc2F)nc1CS(=O)(=O)CC(=O)N1CCN(c2ccccc2)CC1	5	37*	.	-5	-3
Oc1c(CN2CCN(c3ccccn3)CC2)cc(Cl)c2cccnc12	.	10	98*	-6	54*
CSc1nc2ccccc2n1Cc1c(Cl)cccc1Cl	1	34*	.	5	5
Cc1ccc(S(=O)(=O)N/N=C2/CC(c3ccccc3)Oc3ccccc32)cc1[N+](=O)[O-] (centres undefined)	4	36*	.	-8	-8
Cc1ccc2nc(NC(=O)CN(C)S(=O)(=O)c3cccc4nsnc34)sc2c1	1	-10	-16	6	1
CCOC(=O)C1CCN(C(=O)c2cccnc2Cl)CC1	5	6	.	9	4
O=C(Nc1nccs1)c1cc(N2CCOCC2)nc2ccccc12	-5	34*	3	-1	0
O=S1(=O)C=C(Sc2nnc(-c3ccccc3)o2)c2ccccc21	.	31*	19	88*	-1
CC1(C)Oc2ccc3ccc(=O)oc3c2/C(=C/NC2CCCCC2)C1=O	0	.	.	.	.
N#Cc1cc2c(nc1SCc1ccccc1)CCCCC2	1	31*	.	-3	0
Cc1ccc(-n2nc(C(=O)N3CCOCC3)cc2-c2ccc(Cl)cc2)cc1	5	41*	.	14	-1
Cn1c(=O)c2c(nc(NCc3ccco3)n2CC(O)COc2ccccc2)n(C)c1=O (centres undefined)	-1	40*	0	-1	-1
O=C(Cc1ccc(Cl)cc1)Nc1ccc(N2CCN(C(=O)c3ccco3)CC2)c(Cl)c1	-8	60*	46	-6	-21
CN1C=CC2=C(C#N)C(N)C(C#N)(C#N)[C@H](c3ccccc3)[C@H]2C1 (some centres undefined)	4	.	.	.	.
c1ccc(CNc2ncnc3c2cnn3-c2ccccc2)cc1	-9	0	-3	3	1
Cc1cccc(Nc2nc(N3CCCCC3)nc(N3CCCCC3)n2)c1	-5	.	.	.	.
COC(=O)CN(c1ccc(OC)cc1)S(=O)(=O)c1c(C)noc1C	-7	33*	-18	1	2
SMILES	EphB4 antag	PostGolgi ctrl	Ecoli tolC	PostGolgi yeast	E coli WT exp
CCn1nc2cc(C(=O)NCCc3cccs3)ccc2c1OC	-6	14	.	0	7
Cc1nc(COC(=O)c2c(C)nn(-c3ccccc3)c2C)cs1	6	9	30	12	0
CCNC(=O)/C(=C/c1ccc2c(c1)OCO2)NC(=O)c1ccc(Br)cc1	-11	5	.	3	-3
CC(C)Sc1nc2c(c(=O)[nH]c(=O)n2C)n1Cc1ccc(Cl)cc1	-1	23	-7	3	-1
Clc1ccc(Cn2c(-c3cccnc3Cl)nc3ccccc32)c(Cl)c1	10	38*	.	3	-1
O=[N+]([O-])c1ccc(-c2nc(-c3cccs3)c(-c3cccs3)[nH]2)cc1	13	60*	.	17	-7
Cc1cc(Nc2ccc(F)cc2Cl)n2nc(C)nc2n1	6	32*	-8	11	5
